Results: ChEMBL document CHEMBL1122394, “Synthesis of potential anticancer agents. Pyrido[4,3-b][1,4]oxazines and pyrido[4,3-b][1,4]thiazines” (J Med Chem, 1983)
pIC50: −log10 of the molar value.

How the values were obtained:
Mus musculus [1] = test: Increase in life span of mice with lymphocytic leukemia P388 10E6 tumor cell implant (intraperitoneally) at the highest nontoxic dose of 300 mg/kg tested; type: functional; settings: P388, ip, route intraperitoneal
How it was run: (§1)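 Mice bore P388 lymphocytic leukemia. The value is the increase in life span at the highest nontoxic dose tested, with toxicity judged by weight change.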

L1210 [2] = test: Antiproliferative activity against lymphoid leukemia L1210 cells after 48 hr exposure.; type: functional; settings: Mus musculus, L1210, 48 h; read-out: ID50 (the source's name)
Mus musculus [3] = test: Increase in life span of mice with lymphocytic leukemia P388 10E6 tumor cell implant (intraperitoneally) at the highest nontoxic dose of 150 mg/kg tested; type: functional; settings: P388, ip, route intraperitoneal; how it was run: as §1
L1210 [4] = test: Concentration that causes a mitotic index (fraction of cells in mitosis divided by total cells) of 0.5 for cultured lymphoid leukemia L1210 cells after exposure of 12 hr; type: functional, Mus musculus
How it was run: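 Cultured lymphoid leukemia L1210 cells exposed to agent for 12 h. Mitotic index is the fraction of cells in mitosis over total cells. The value is the agent concentration giving a mitotic index of 0.5.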

Mus musculus [5] = test: Increase in life span of mice with lymphocytic leukemia P388 10E6 tumor cell implant (intraperitoneally) at the highest nontoxic dose of 75 mg/kg tested; type: functional; settings: P388, ip, route intraperitoneal; how it was run: as §1
Mus musculus [6] = test: Increase in life span of mice with lymphocytic leukemia P388 10E6 tumor cell implant (intraperitoneally) at the highest nontoxic dose of 200 mg/kg tested; type: functional; settings: P388, ip, route intraperitoneal; how it was run: as §1
Mus musculus [7] = test: Increase in life span of mice with lymphocytic leukemia P388 10E6 tumor cell implant (intraperitoneally) at the highest nontoxic dose of 100 mg/kg tested; type: functional; settings: P388, ip, route intraperitoneal; how it was run: as §1
Mus musculus [8] = test: Compound tested for weight change in mice at a dose of 200 mg/kg; Toxic; type: toxicity, organism-based; set-up: dose 200 mg/kg; settings: in vivo
Mus musculus [9] = test: Compound tested for weight change in mice at a dose of 400 mg/kg; Toxic; type: toxicity, organism-based; set-up: dose 400 mg/kg; settings: in vivo

SMILES | ILS at 300 mg/kg (Mus musculus [1]) | pIC50 (L1210 [2]) | MI0.5 (L1210 [4]) | also measured
CCOC(=O)Nc1cc2c(c(N)n1)N=C(c1cc(OC)c(OC)c(OC)c1)CO2 | 0% | < 5.52 |  | 
CCOC(=O)Nc1cc2c(c(N)n1)N=C(c1ccc([N+](=O)[O-])cc1)CO2 | 0% | < 5.52 |  | 
CCOC(=O)Nc1cc2c(c(N)n1)N=C(c1ccccc1)C(C)S2 (stereo not given) |  | 5.80 | 9.6 µM | ILS at 150 mg/kg (Mus musculus [3]): 10%
CCOC(=O)Nc1cc2c(c(N)n1)N=C(c1cccc(OC)c1)CS2 |  | 6.28 | 2 µM | ILS at 75 mg/kg (Mus musculus [5]): 3%
CCOC(=O)Nc1cc2c(c(N)n1)N=C(c1ccc(Cl)cc1)CO2 | 0% | < 5.52 |  | 
CCOC(=O)Nc1cc2c(c(N)n1)N=C(c1ccccc1)C(c1ccccc1)O2 (stereo not given) |  | 6.06 | 3 µM | ILS at 200 mg/kg (Mus musculus [6]): 2%
CCOC(=O)Nc1cc2oc(=O)c(-c3ccccc3)nc2c(N)n1 | 0% | 5.52 |  | 
CCOC(=O)Nc1cc2c(c(N)n1)N=C(c1ccccc1)CS2 | 0% | 5.21 | >10 µM | 
CCOC(=O)Nc1cc2c(c(/N=C/N(C)C)n1)N=C(c1ccccc1)CO2 |  | 6.51 | 0.78 µM | ILS at 100 mg/kg (Mus musculus [7]): 1%; Toxicity (Mus musculus [8]): Toxic
CCOC(=O)Nc1cc2c(c(N)n1)N=C(c1ccccc1)CO2 |  | 6.65 | 0.56 µM | ILS at 100 mg/kg (Mus musculus [7]): 44%; Toxicity (Mus musculus [9]): Toxic; ILS at 200 mg/kg (Mus musculus [6]): 80%
CCOC(=O)Nc1cc2c(c(NC(=O)CBr)n1)N=C(c1ccccc1)CO2 |  | 5.66 | 11 µM | 
CCOC(=O)Nc1cc2c(c(N)n1)N=C(c1ccccc1)C(C)O2 (stereo not given) |  | 6.96 | 0.49 µM | ILS at 100 mg/kg (Mus musculus [7]): 49%
CCOC(=O)Nc1cc2c(c(N)n1)N=C(c1cc(OC)cc(OC)c1)C(C)O2 (stereo not given) |  | 5.90 | 2.9 µM | 
CCOC(=O)Nc1cc2c(c(N)n1)N=C(c1ccccc1)C(C)(C)S2 |  | < 5.00 |  | 
CCOC(=O)Nc1cc2c(c(N)n1)N=C(c1ccc3ccccc3c1)CS2 | 5% | 6.24 | 3 µM | 
CCOC(=O)Nc1cc2c(c(N)n1)N=C(c1ccc(OC)cc1)CS2 | 3% | 6.47 | 4.9 µM | 
CCOC(=O)Nc1cc2c(c(N)n1)N=C(c1cccc(OC)c1)CO2 |  | 7.28 | 0.1 µM | 
